ABHD5 PLIN5 PPI – blocks binding of human ABHD5 to perilipin-5. Q00G26+Q8WTS1. Split G. princeps luciferase complementation, luminescence, 4 h. inhibition, % at 4 µM. 0.78% of 360,000 active;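 active = inhibition above the mean inhibition across every tested compound plus 3 SD, cut at about 22% in these data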;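 also: 0% = DMSO only wells and the 100% control is not disclosed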
Rpn11 inh – blocks the human proteasome subunit Rpn11 | O00487 | human 26S proteasome, Ub4-pepOG fluorescence polarization; 20S core pre-blocked with epoxomicin | inhibition, % at 20 µM | 0.59% of 360,000 active | AID 588493;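 active = inhibition at 20 µM, scaled to each plate's controls, above about 33%, limit read from the data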
XiGFP reactiv – X-chromosome reactivation activator. 0.055% of 360,000 active. XiGFP mouse fibroblasts, % GFP-positive cells imaging, 3 d; cells co-treated with 5-aza-dC sensitizer; scaled so ellipticine positive control = 100%. AID 743238. activation, % at 7.58 µM;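 active = mean normalized replicate activation at least 10% and every replicate at or above 10%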;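 also: 0% = median of on-plate neutral control wells and 100% = ellipticine 6 µM median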
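Assay system – SV40-immortalized XiGFP fibroblast cells, line 68-5-11 · Buffer or medium – DMEM supplemented with 5-aza-dC as sensitizing agent · Dosing – one concentration, pinned · Benchmarks – positive control ellipticine, 6 µM final · Times – 3 days compound exposure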
Rin1 Abl inh – inhibitors of human Rin1-Abl protein interaction. TR-FRET Rin1/Abl binding, biochemical. inhibition, % at 7.35 µM. 0.4% of 360,000 active; in the data active = inhibition above about 5%, passing the limit was not always enough
NadD inh – blocks S. aureus nicotinate mononucleotide adenylyltransferase | purified NadD enzyme, colorimetric absorbance read-out | inhibition, % at 20 µM | 0.78% of 360,000 active; in the data active = inhibition above about 26%
Rpn11 inh conf – Rpn11 inhibition confirmation, single concentration; inhibition, % at 20 µM; AID 602318; shares compounds with Rpn11 inh; 29% of 1,900 active; purified human 26S proteasome, Ub4-pepOG fluorescence polarization; proteasome pretreated with epoxomicin
MMP-2 inh – counter-screen for RPN11 inhibitors: inhibition of human MMP-2. 4% of 1,900 active. shares compounds with Rpn11 inh. inhibition, % at 20 µM. AID 602330. recombinant MMP-2, FRET peptide cleavage fluorescence;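 also: human MMP-2 activated beforehand with APMA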
Target sequence (P08253 whole entry, looked up): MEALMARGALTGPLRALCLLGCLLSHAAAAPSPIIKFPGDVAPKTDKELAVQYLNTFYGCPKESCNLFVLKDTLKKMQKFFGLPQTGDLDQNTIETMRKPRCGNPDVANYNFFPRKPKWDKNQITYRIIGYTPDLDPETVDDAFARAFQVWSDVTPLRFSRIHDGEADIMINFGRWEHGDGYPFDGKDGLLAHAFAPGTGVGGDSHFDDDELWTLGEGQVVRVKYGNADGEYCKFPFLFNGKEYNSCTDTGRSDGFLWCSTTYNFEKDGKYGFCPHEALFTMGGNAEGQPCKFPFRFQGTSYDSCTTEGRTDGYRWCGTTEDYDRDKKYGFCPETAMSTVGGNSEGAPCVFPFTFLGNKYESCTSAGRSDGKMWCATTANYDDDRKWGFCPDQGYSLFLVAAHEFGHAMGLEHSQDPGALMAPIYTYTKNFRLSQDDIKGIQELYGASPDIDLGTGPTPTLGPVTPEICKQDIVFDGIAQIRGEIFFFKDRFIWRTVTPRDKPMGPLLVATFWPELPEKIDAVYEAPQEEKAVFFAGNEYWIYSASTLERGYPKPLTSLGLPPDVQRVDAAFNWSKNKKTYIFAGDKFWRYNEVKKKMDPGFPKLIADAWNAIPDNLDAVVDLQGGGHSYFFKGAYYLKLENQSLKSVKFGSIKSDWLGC
Thrombin FP – blocks bovine thrombin, flagging nonselective RPN11 hits; inhibition, % at 20 µM; bovine thrombin cleavage of Ub4-pepOG, fluorescence polarization; shares compounds with Rpn11 inh; 13% of 1,900 active; AID 602333;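 active = mean inhibition at least 40% at 20 µM, or signal 3 deviations below plate average, so some actives read negative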;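 also: plate controls were thrombin with DMSO for no effect and buffer wells lacking thrombin for full effect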
Active calls of the source: *; . = no result given; ! = not confirmed by another sample. The list is not random: actives were taken first. Their share in the collection is about 1.9%. Rule as the data show it, unless noted: active = inhibition above about 40%; inactive = the rest.

SMILES	ABHD5 PLIN5 PPI	Rpn11 inh	XiGFP reactiv	Rin1 Abl inh	NadD inh	Rpn11 inh conf	MMP-2 inh	Thrombin FP
COc1cccc(S(=O)(=O)N[C@H]2CC[C@@H](CCn3cc(-c4ccccn4)nn3)O[C@H]2CO)c1	.	.	0	.	.	.	.	.
CN1/C(=C\C=N\NC(=O)c2ccc(O)cc2)C(C)(C)c2ccccc21	-11	72*	0	-3	10	38	-31	7
CN(CCc1ccccc1)C(=O)c1ccc(NC(=O)Cc2ccc(NC(=O)C3CCCN(C(=O)C4CCCCC4)C3)cc2)cc1 (stereo not drawn)	-3	7	0	-4	4	.	.	.
C[C@@H]1CN([C@@H](C)CO)C(=O)c2cccc(NC(=O)CCCCCC(=O)Nc3ccccc3N)c2O[C@@H]1CN(C)Cc1ccc(Oc2ccccc2)cc1	.	.	1	.	.	.	.	.
N#C/C(=C(/O)c1ccc2c(c1)OCO2)c1nc2cc(C(F)(F)F)ccc2s1	-7	17	0	0	-3	.	.	.
O=c1[nH]c2ccccc2c(O)c1O	98*	-1	.	20*	4	.	.	.
Cc1c(N=C/C=C2/N(C)c3ccccc3C2(C)C)c(=O)n(-c2ccccc2)n1C	8	47*!	0	0	-3	33	-8	30
Cc1ccccc1Nc1nc(N)nc(CSc2nnc(-c3ccccc3)n2C)n1	-5	0	.	-1	-2	.	.	.
COCC(=O)N(C)C[C@@H]1Oc2cc(C#CC3CCCC3)ccc2S(=O)(=O)N([C@H](C)CO)C[C@@H]1C	.	.	0	.	.	.	.	.
Cc1cccc(NC(=O)c2cc(Cl)ccc2[N+](=O)[O-])c1	-3	73*	0	1	0	-8	-47	-4
COc1ccc2c3c(n(C)c2c1)[C@@H](CO)N(CC1CC1)CC31CCN(C(=O)c2ccccc2)CC1	.	.	0	.	.	.	.	.
COC(=O)c1c(NC(=O)c2ccc(S(=O)(=O)N3CC(C)OC(C)C3)cc2)sc2c1CCN(C)C2 (stereo not drawn)	6	69*	6	5	-5	93*	-50	35
N#Cc1c(-c2ccco2)cc(C2CC2)nc1N	5	42*	.	-2	1	-7	-54	-4
Cc1ccc2c(c1)c1ccc3c(c1n2C)C(=O)C=CC3=O	5	23	0	1	48*	.	.	.
Cc1cc(SCC#N)nc2ccccc12	-2	0	0	4	-6	.	.	.
CC1=NN(c2ccccc2)C(=O)C1=Cc1ccccc1	-15	2	0	29*	5	.	.	.
Brc1ccc2c(c1)C(c1ccc(N3CCOCC3)cc1)=NNC(c1cccs1)=N2	4	.	.	-2	29	.	.	.
COc1cccc(NC(=O)C[C@@H]2CC[C@@H]3[C@@H](COc4ccc(NC(=O)C5CCCCC5)cc4C(=O)N3C)O2)c1	.	.	0	.	.	.	.	.
Cc1ccccc1N=Cc1cc2c(cc1O)OC(N)=C(C#N)C2c1ccccc1 (stereo not drawn)	15	66*	0	-1	8	96*	5	93*
COc1ccc(NC(=O)c2ccc3c(c2)NC(=O)CS3)cc1S(=O)(=O)Nc1ccc(Br)cc1	7	-3	0	0	0	.	.	.
COc1ccc(-c2nnc(SCC(=O)Nc3sc4c(c3C#N)CCC4)n2CC2CCCO2)cc1 (stereo not drawn)	-1	0	.	-1	7	.	.	.
CC(NC(=O)c1c(N)[nH]c(C(=O)c2ccc(Cl)cc2)c1-c1ccc(Br)cc1)c1cccc2ccccc12 (stereo not drawn)	.	.	1	.	.	.	.	.
COc1cc2c(cc1OC)C(C)N(CC(=O)Nc1ccc(S(=O)(=O)N3CCCC3)cc1)CC2 (stereo not drawn)	-5	53*	0	-4	0	-8	-20	-9
O=[N+]([O-])c1ccc(/C=N/Nc2ccnc3cc(Cl)ccc23)o1	4	50*	0	1	27	39	-15	16
Cc1cc(C(=O)N/N=C/c2ccc(-c3cccc(Br)c3)o2)n[nH]1	-3	17	0	-7	5	.	.	.
SMILES	ABHD5 PLIN5 PPI	Rpn11 inh	XiGFP reactiv	Rin1 Abl inh	NadD inh	Rpn11 inh conf	MMP-2 inh	Thrombin FP
COc1ccc(NC(=O)Nc2ccc3c(c2)C(=O)N([C@H](C)CO)C[C@@H](C)[C@H](CN(C)S(=O)(=O)c2cccs2)OCCCC[C@@H](C)O3)cc1	.	.	0	.	.	.	.	.
Cc1ccc(-n2cccc2/C=C2/C(=N)N3C(=NC2=O)SN=C3S(C)(=O)=O)cc1Cl	5	168*	0	-4	25	160*	-7	109*
CCOC(=O)Cn1ncc(-c2ccccc2)c1N	4	169*	.	3	0	18	-31	-3
CCCNC(=O)C[C@@H]1C[C@H]2c3cc(NC(=O)Nc4ccccc4F)ccc3O[C@H]2[C@@H](CO)O1	.	.	0	.	.	.	.	.
O=C(NC(=S)Nc1nc(-c2cccc([N+](=O)[O-])c2)cs1)c1ccccc1Cl	-1	-2	0	-1	15	.	.	.
O=C(Nc1ccc(Cl)c(Cl)c1)c1ccc(Cl)c(Cl)c1	-16	6	0	0	9	.	.	.
CC(OC(=O)c1ccc(S(C)(=O)=O)c([N+](=O)[O-])c1)C(=O)NC1C2CC3CC(C2)CC1C3 (stereo not drawn)	23*	2	0	0	0	.	.	.
O=S(=O)(c1ccc(Cl)cc1)N1CCc2ccccc21	-7	42*	0	-1	-11	147*	-45	132*
O=C(Nc1cccc(F)c1)N1CC(=O)N2[C@H](CO)[C@H](c3ccc(-c4ccccc4)cc3)[C@H]2C1	.	.	0	.	.	.	.	.
Cc1cccc(CNC(=O)c2ccccc2N)c1	4	198*	.	-5	0	-7	-5	-7
O=C1NN(c2ccccc2)C(=O)/C1=C\c1cccn1-c1ccc(Cl)c([N+](=O)[O-])c1	0	-4	.	-2	42*	.	.	.
COc1cc(C#Cc2c(-c3cncn3C)n(C)c3ccc(-c4cc(OC)c(OC)c(OC)c4)cc23)cc(OC)c1	9	4	0	3	25	.	.	.
O=C1c2ccc(Cl)cc2S(=O)(=O)c2cccc(C(=O)N3CCN(c4ncc(Br)cn4)CC3)c21	-6	0	0	0	12	.	.	.
O=C(N/N=C/c1cc2ccccc2nc1Cl)/C(=C/c1cccs1)NC(=O)c1ccccc1	12	52*	.	0	18	19	-175	15
CO[C@H]1CN(C)C(=O)c2ccc(NC(=O)Nc3ccc(Cl)cc3)cc2OC[C@H](C)NC[C@H]1C	.	.	0	.	.	.	.	.
CCC(=O)Nc1ccc2c(c1)OC[C@H](C)N(C(=O)c1cnccn1)C[C@@H](C)[C@H](OC)CN(C)C2=O	.	.	0	.	.	.	.	.

Screening results from PubChem BioAssay.
